Screening data (PubChem)
SIAE inh: human SIAE inhibition, primary screen. Q9HAT2. actives 0.69% (n = 370,000). SIAE FP-Rh probe binding, fluorescence polarization. inhibition, % at 9.66 µM. AID 1053197;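 active means inhibition above a cutoff: mean of compounds within the control limits plus 3 SD of those, cut at about 17% in these data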;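 further: 0% = plate median of compound wells and 100% = probe without SIAE protein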
mABHD4 FP: ABHD4 (mouse) inhibition, primary FP screen; Q8VD66; purified mABHD4, FP-Rh probe fluorescence polarization; inhibition, % at 8.92 µM; actives 0.54% (n = 370,000); AID 720543;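 active means inhibition exceeding the mean over every tested compound plus 3 SD, cut at about 30% in these data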;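 further: 0% = plate median of compound wells and 100% = S159A mutant with DMSO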
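Assay system: wild-type mouse ABHD4 protein; compound: single nominal dose of 8.92 µM, 0.89% DMSO final; schedule: 45 min + 60 min at 25 °C; measured by: FP readout, ex 525 nm / em 598 nm; evaluation: % inhibition of FP-Rh probe binding versus controls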
PRMT1 inh: PRMT1 (human) inhibition, primary screen; Q99873; recombinant PRMT1, activity-based probe fluorescence polarization; inhibition, % at 2.79 µM; actives 1.3% (n = 370,000); AID 652257;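 active means inhibition above about 21% made by adding two undisclosed values, limit read from the data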
HTRA1 inhibitor: HTRA1 (human) protease inhibition; Q92743; actives 0.5% (n = 340,000); recombinant HTRA1, FP-rhodamine activity-based probe, fluorescence polarization; inhibition, % at 5.96 µM; in the data active means inhibition above about 36%;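 further: 0% = enzyme with DMSO and 100% = wells lacking enzyme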
Target sequence (Q92743 whole entry, looked up): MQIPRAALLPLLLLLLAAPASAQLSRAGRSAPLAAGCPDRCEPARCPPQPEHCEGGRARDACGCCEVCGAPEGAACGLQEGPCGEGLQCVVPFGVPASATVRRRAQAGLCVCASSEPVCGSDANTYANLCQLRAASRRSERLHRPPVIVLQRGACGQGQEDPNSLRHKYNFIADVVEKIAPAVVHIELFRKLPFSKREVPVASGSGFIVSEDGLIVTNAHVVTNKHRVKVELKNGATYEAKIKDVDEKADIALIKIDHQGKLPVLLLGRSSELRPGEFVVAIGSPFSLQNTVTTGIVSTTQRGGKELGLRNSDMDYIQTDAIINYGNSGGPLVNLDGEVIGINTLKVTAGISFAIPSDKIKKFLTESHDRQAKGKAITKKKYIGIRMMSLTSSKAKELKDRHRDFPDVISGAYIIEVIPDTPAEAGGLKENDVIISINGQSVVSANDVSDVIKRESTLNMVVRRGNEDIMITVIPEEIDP
TCR-CD3 inh: blocks the human TCR-CD3 interaction. TAMRA-labeled TCR probe fluorescence, biochemical. inhibition, % at 9.4 µM. actives 0.37% (n = 360,000); in the data active means inhibition above about 19%;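 further: recombinant mutant TCR 2C K166C tagged with TAMRA read by polarization; 0% = receptor in buffer alone and 100% = receptor with positive control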
PRMT1 inh conf: confirmation of human PRMT1 inhibitors; shares compounds with PRMT1 inh; recombinant His-PRMT1, activity-based probe fluorescence polarization; inhibition, % at 2.79 µM; actives 42% (n = 3,300);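 active means mean inhibition across replicates above the hit cutoff derived for the earlier primary screen, cut at about 22% in these data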
* marks the source's active call; other numbers are inactive results; . = not tested or not shown. Only some compounds are listed: those with a hit (about 2.5% of all), similar ones and a draw of the others.

SMILES	SIAE inh	mABHD4 FP	PRMT1 inh	HTRA1 inhibitor	TCR-CD3 inh	PRMT1 inh conf
CCOC(=O)C1=C(C)N=c2s/c(=C\c3cccn3C)c(=O)n2C1c1cccc(OC)c1OC (stereo unspecified)	3	-4	0	-4	0	.
CCCCCOc1ccc(C(=O)CCN2CCOCC2)cc1	-1	0	26*	-1	-3	2
Cc1cc(C)cc(NC(=O)OC2CC3CC2[C@H]2CCCCN2[C@H]3C)c1 (stereo partly specified)	-2	-2	-7	.	.	.
O=C(CN1C(=O)CCSc2ccccc21)Nc1ccc(F)cc1F	3	2	1	.	.	.
O=C(Nc1ccc(F)cc1)OCCN1C(=O)CCC12CCC(c1ccc(Cl)cc1)CC2 (stereo unspecified)	9	-2	-3	.	.	.
CCC1Oc2ccc(C)cc2N(CC(=O)N(Cc2ccc(C)o2)C2CCCC2)C1=O (stereo unspecified)	6	-6	47*	-12	-3	38*
CCc1c(O)nc(SCC(=O)Nc2ccc(Cl)cc2)n(-c2ccccc2)c1=O	0	7	38*	3	-7	35*
COc1ccc(CNC(=O)c2nc(S(=O)(=O)Cc3ccccc3)ncc2Cl)cc1	4	-5	19	-1	-5	.
CCOCC(=O)Nc1cc(S(=O)(=O)N2CCOCC2)ccc1N1CCCCC1	2	-2	41*	-1	-8	7
COc1ccccc1C(=O)Oc1ccc2c(c1)O/C(=C\c1ccncc1)C2=O	1	4	38*	-5	-1	13
COC(=O)C[C@H]1CC[C@@H]2[C@H](COc3ccc(NC(=O)c4cnccn4)cc3C(=O)N2C)O1	9	4	-1	.	.	.
CCCCCNC(=O)C(c1ccccc1F)n1c(=O)c(-c2ccco2)nc2ccccc21 (stereo unspecified)	-22	-26	31*	.	-6	25*
Cc1nc(C)c(-c2csc(Nc3cccc(O)c3)n2)s1	1	12	4	-2	-4	.
c1ccc2c(c1)ncc1cccn12	-1	-1	-1	-6	0	.
Cc1ccccc1CS(=O)(=O)c1nnc([C@H](CC(C)C)NC(=O)OC(C)(C)C)o1	-7	25	27*	1	-9	15
COC(=O)[C@]12C[C@H](CC(=O)NCCc3ccccc3OC)C(=O)N(Cc3ccco3)C1=C[C@H](C(C)(C)C)O[C@@H]2C	-2	0	0	.	.	.
CN(C(=O)COC(=O)c1cc2ccccc2oc1=O)C1CCCCC1	4	5	27*	5	-7	4
COC(=O)c1ccc(CN2C(=O)c3ccccc3S2(=O)=O)cc1	-1	-15	0	-8	7	.
COC(=O)[C@]12C[C@H](CC(=O)N3CCN(C(=O)C4CC4)CC3)C(=O)N(Cc3ccc(Cl)cc3Cl)C1=C[C@H](COCc1ccccc1)O[C@@H]2C	-3	1	2	.	.	.
CNCCNC[C@H](Cc1cccc2ccccc12)NCCc1ccccc1	4	6	-2	6	7	.
O=C(CNS(=O)(=O)c1ccccc1)OCC(=O)c1ccc([N+](=O)[O-])cc1	-2	2	80*	-4	-6	42*
N#CC1=C(N)NC(=S)C(C(N)=O)C1c1ccccc1F (stereo unspecified)	7	1	64*	3	4	34*
COC(=O)[C@@]12CCCCC3=C1N(CCC3)C(=O)[C@H]2CC(=O)N1CCSCC1	-3	2	2	.	.	.
O=C(Cc1ccccc1)N/N=C/c1ccc(-c2ccc([N+](=O)[O-])cc2)o1	4	3	-2	2	6	.
CCCN(CC1CC1)c1nc(C)nc2c1nnn2Cc1ccccc1	-1	-5	-3	.	.	.
SMILES	SIAE inh	mABHD4 FP	PRMT1 inh	HTRA1 inhibitor	TCR-CD3 inh	PRMT1 inh conf
Cc1nc2ccc(S(=O)(=O)NCC(=O)NCc3ccc4c(c3)OCO4)cc2s1	-9	-8	49*	0	7	1
Cc1ccc(NC(=O)COC(=O)CCn2c(C)csc2=O)c([N+](=O)[O-])c1	-6	7	2	4	9	.
O=S1(=O)c2c(cccc2N2CCC[C@H]2CO)O[C@@H]2CCN1C2	0	6	0	.	.	.
CSc1ccc(NC(=O)CSc2nc3[nH]c(=O)cc(O)c3s2)cc1	-14	8	48*	9	8	2
Cc1cc(C)nc(SSc2nc(C)cc(C)n2)n1	0	15	89*	5	-4	82*
CCOc1ccccc1NC(=O)C(=O)CC(=O)c1cccc(OC)c1	-7	9	6	6	1	.
Cc1ccc(/C=C/C(=O)NCc2cccs2)o1	1	3	32*	3	-2	19
COc1ccc(C=Nn2c(-c3ccc(F)cc3)n[nH]c2=S)c(OC)c1OC	7	-2	30*	.	.	6
CCN1C(=O)CC(SC2CC(=O)N(CC)C2=O)C1=O (stereo unspecified)	6	10	33*	-3	-5	27*
N#CCc1c(C#N)c(N)nc(N2CCN(S(=O)(=O)c3ccccc3)CC2)c1C#N	-6	-11	14	-3	3	.
N#CSCC(=O)c1cccc2ccccc12	-5	3	60*	-13	-3	47*
CCOC(=O)c1ccoc1CSCc1ccc(C(=O)OC)o1	3	2	39*	3	-2	45*
COC(=O)c1cc(C(=O)Nc2nnc(CC(C)C)s2)cc([N+](=O)[O-])c1	2	5	-3	3	3	.
C(=N\Nc1nc2ccccc2[nH]1)/c1ccccc1	13	11	5	-3	0	.
